The values that follow come from ChEMBL document CHEMBL1124486, “Antimalarial activity of new water-soluble dihydroartemisinin derivatives. 2. Stereospecificity of the ether side chain” (J Med Chem, 1989).

For assay [1], the system named is Plasmodium falciparum. The assay is described as follows: In vitro antimalarial activity against Plasmodium falciparum W-2 Indochina. It is filed as functional, organism-based. The essentials:
(§1)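 [³H]hypoxanthine uptake assay. Compound was dissolved in DMSO and 70% ethanol, diluted in RPMI 1640 with 10% human plasma, then tested over (1.56-100) × 10⁻⁹ M. Parasites (0.5% parasitemia, 1% hematocrit) were incubated 24 h with compound, then [³H]hypoxanthine was added and incubation continued 18 h. Cells were harvested and counted by scintillation. IC50 came from nonlinear regression of concentration-response data.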

Assay [2] has as its system Plasmodium falciparum. The assay is described as follows: In vitro antimalarial activity against Plasmodium falciparum D6 (Sierra Leone). Format: functional, organism-based. The method, boiled down:
as §1

Assay [3] concerns Plasmodium berghei. As to the kind of experiment: Increased mean survival time (>12-14 days) in P berghei infected mice (Mus musculus) after 3 days at 80 mg/kg; active in 3 of 5. It is filed as functional.
Assay [4] relates to Plasmodium berghei. As to the kind of experiment: Cures in Plasmodium berghei infected mice (Mus musculus) after 3 days at 20 mg/kg; cured 0 of 5. It is filed as functional.
For assay [5], the system named is Plasmodium berghei. The assay is described as follows: Cures in Plasmodium berghei infected mice (Mus musculus) after 3 days at 320 mg/kg; cured 5 of 5. Format: functional.
Assay [6] concerns Plasmodium berghei. As to the kind of experiment: Cures in Plasmodium berghei infected mice (Mus musculus) after 3 days at 80 mg/kg; cured 1 of 5. Format: functional.
In assay [7] the test system is Plasmodium berghei. As to the kind of experiment: Increased mean survival time (>12-14 days) in Plasmodium berghei infected mice (Mus musculus) after 3days at 20 mg/kg; active in 2 of 5. It is filed as functional.
Assay [8] relates to Plasmodium berghei. As to the kind of experiment: Cures in Plasmodium berghei infected mice (Mus musculus) after 3 days at 20 mg/kg; cured 1 of 5. Format: functional.
In assay [9] the test system is Plasmodium berghei. As to the kind of experiment: Cures in Plasmodium berghei infected mice (Mus musculus) after 3 days at 80 mg/kg; […]. Format: functional.
In assay [10] the test system is Plasmodium berghei. The assay is described as follows: Increased mean survival time (>12-14 days) in Plasmodium berghei infected mice (Mus musculus) after 3 days at 20 mg/kg; active in 4 of /5. It is filed as functional.
Assay [11] concerns Plasmodium berghei. The assay is described as follows: Increased mean survival time (>12-14 days) in P berghei infected mice (Mus musculus) after 3 days at 80 mg/kg; active in 5 of 5. Format: functional.
The test system of assay [12] is Plasmodium berghei. As to the kind of experiment: Cures in Plasmodium berghei infected mice (Mus musculus) after 3 days at 320 mg/kg; cured 3 of 5. It is filed as functional.
Assay [13] concerns Plasmodium berghei. The assay is described as follows: Cures in Plasmodium berghei infected mice (Mus musculus) after 3 days at 80 mg/kg; cured 0 of 5. Format: functional.
The test system of assay [14] is Plasmodium berghei. As to the kind of experiment: Increased mean survival time (>12-14 days) in Plasmodium berghei infected mice (Mus musculus) after 3 days at 80 mg/kg; active in 1 of 5. It is filed as functional.
Assay [15] relates to Plasmodium berghei. The assay is described as follows: Cures in Plasmodium berghei infected mice (Mus musculus) after 3 days at 640 mg/kg; cured 4 of 5. It is filed as functional.
Assay [16] concerns Plasmodium berghei. As to the kind of experiment: Increase in mean survival time (>12-14 days) in Plasmodium berghei infected mice (Mus musculus) after 3 days at 80 mg/kg; active in 1 of 5. It is filed as functional.
Assay [17] has as its system Plasmodium berghei. The assay is described as follows: Cures in Plasmodium berghei infected mice (Mus musculus) after 3 days at 160 mg/kg; cured 1 of 5. It is filed as functional.
For assay [18], the system named is Plasmodium berghei. As to the kind of experiment: Cures in Plasmodium berghei infected mice (Mus musculus) after 3 days at 80 mg/kg; cured 2 of 5. Format: functional.
The subject of assay [19] is Plasmodium berghei. As to the kind of experiment: Cures in Plasmodium berghei infected mice (Mus musculus) after 3 days at 160 mg/kg; cured 5 of 5. Format: functional.
The subject of assay [20] is Plasmodium berghei. As to the kind of experiment: Cures in Plasmodium berghei infected mice (Mus musculus) after 3 days at 640 mg/kg; cured 5 of 5. Format: functional.

≈ marks a conversion by molar mass, not a printed value.

Usually IC50 stands for the point on the concentration scale where inhibition reaches its midpoint. A higher IC50 goes with weaker potency. In the case of `C[C@H]1[C@@H](OC[C@H](C)C(=O)O)O[C@@H]2O[C@@]3(C)CC[C@H]4[C@H](C)CC[C@@H]1[C@@]24OO3`, the IC50 in assay [1] was 8.33 ng/mL (≈ 22.5 nM); in assay [2], 28.7 ng/mL (≈ 77.5 nM).

In the case of `COC(=O)C[C@@H](C)O[C@H]1O[C@@H]2O[C@@]3(C)CC[C@H]4[C@H](C)CC[C@@H]([C@H]1C)[C@@]24OO3`, the IC50 was found to be 0.071 ng/mL (≈ 0.185 nM) in assay [1] and 0.44 ng/mL (≈ 1.14 nM) in [2].

On to `C[C@H]1[C@@H](O[C@@H](C)CC(=O)O)O[C@@H]2O[C@@]3(C)CC[C@H]4[C@H](C)CC[C@@H]1[C@@]24OO3`, for which the concentration for half-maximal inhibition (IC50) came to 7.43 ng/mL (≈ 20.1 nM) in assay [1] and 15 ng/mL (≈ 40.6 nM) in assay [2].

With `COC(=O)[C@@H](C)CO[C@H]1O[C@@H]2O[C@@]3(C)CC[C@H]4[C@H](C)CC[C@@H]([C@H]1C)[C@@]24OO3`, the IC50 in assay [1] stood at 0.015 ng/mL (≈ 0.039 nM); in [2] it was 0.36 ng/mL (≈ 0.936 nM).

As to `COC(=O)[C@H](C)CO[C@H]1O[C@@H]2O[C@@]3(C)CC[C@H]4[C@H](C)CC[C@@H]([C@H]1C)[C@@]24OO3`, the results for the “No. of mice survived” value in assay [3] and in [7] were 3 and 2, respectively. For the same molecule, the entries for the “No. of mice cured” value in assay [4], in assay [5] and in [6] were 0, 5 and 1, respectively. The half-inhibitory concentration (IC50) in assay [1] worked out at 0.057 ng/mL (≈ 0.148 nM); in assay [2], 2.15 ng/mL (≈ 5.59 nM).

For the molecule `COC(=O)C[C@H](C)O[C@H]1O[C@@H]2O[C@@]3(C)CC[C@H]4[C@H](C)CC[C@@H]([C@H]1C)[C@@]24OO3`, the “No. of mice cured” value in [8] amounted to 1; in [5] it was 5; in [9], 5. The “No. of mice survived” value in assay [10] is given as 4. The IC50 came out at 0.48 ng/mL (≈ 1.25 nM) in assay [1] and 1.91 ng/mL (≈ 4.97 nM) in assay [2].

Regarding `C[C@H]1[C@@H](OC[C@@H](C)C(=O)O)O[C@@H]2O[C@@]3(C)CC[C@H]4[C@H](C)CC[C@@H]1[C@@]24OO3`, the IC50 in [1] came to 5.32 ng/mL (≈ 14.4 nM); in assay [2], 22.2 ng/mL (≈ 60 nM).

With `C[C@H]1[C@@H](O[C@H](C)CC(=O)O)O[C@@H]2O[C@@]3(C)CC[C@H]4[C@H](C)CC[C@@H]1[C@@]24OO3`, the IC50 was determined as 4.42 ng/mL (≈ 11.9 nM) in assay [1] and 36.5 ng/mL (≈ 98.4 nM) in assay [2].

On to `C[C@H]1[C@@H](OCC23CC4CC(CC(C4)C2)C3)O[C@@H]2O[C@@]3(C)CC[C@H]4[C@H](C)CC[C@@H]1[C@@]24OO3`, for which the “No. of mice survived” value in [11] is 5. In addition, the “No. of mice cured” value was 0 in assay [4], 3 in assay [12] and 0 in assay [13]. For the same molecule, the IC50 came to 2.11 ng/mL (≈ 4.88 nM) in [1] and 2.7 ng/mL (≈ 6.24 nM) in assay [2].

Regarding `CC1=CO[C@@H]2O[C@]3(C)CC[C@H]4[C@H](C)CC[C@@H]1[C@@]24OO3` [ANHYDRODIHYDROARTEMISININ], the No. of mice survived in assay [14] stood at 1; in assay [9], 2; in assay [16], 1. Moreover, the figures for the “No. of mice cured” value in assay [15], in assay [17] and in assay [18] were 4, 1 and 2, respectively. Also, the IC50 in [1] is 0.43 ng/mL (≈ 1.61 nM); in assay [2], 0.83 ng/mL (≈ 3.12 nM).

On to `C[C@@H]1CC[C@H]2[C@@H](C)C(=O)O[C@@H]3O[C@@]4(C)CC[C@@H]1[C@]32OO4` [ARTEMISININ], for which the “No. of mice survived” value in assay [3] was 3; in assay [7] it was 2. The “No. of mice cured” value is 5 in [19], 0 in assay [4], 5 in assay [20] and 2 in [18]. The IC50 was 2.6 ng/mL (≈ 9.21 nM) in [1] and 2.35 ng/mL (≈ 8.32 nM) in [2].

Take `C=C[C@H]1CN2CC[C@H]1C[C@H]2[C@H](O)c1ccnc2ccc(OC)cc12` [QUININE]: the IC50 in [1] is 59 ng/mL (≈ 182 nM); in [2], 3.61 ng/mL (≈ 11.1 nM).
